Data as given in ChEMBL document CHEMBL1821604, “Anticancer activity and cDNA microarray studies of a (RS)-1,2,3,5-tetrahydro-4,1-benzoxazepine-3-yl]-6-chloro-9H-purine, and an acyclic (RS)-O,N-acetalic 6-chloro-7H-purine” (Eur J Med Chem, 2011).

Legend:
Assay type in all cases: functional
MCF7 [1] = experiment: Down regulation of PARK2 gene expression in human MCF7 cells at IC50 after 48 hrs by cDNA microarray technique relative to control
MCF7 [2] = experiment: Down regulation of SLC16A7 gene expression in human MCF7 cells at IC50 after 48 hrs by cDNA microarray technique relative to control
HT-29 [3] = experiment: Upregulation of Beta4GalNAc-T4 gene expression in human HT-29 cells at IC50 after 48 hrs by cDNA microarray technique relative to control
MCF7 [4] = experiment: Down regulation of C21orf42 gene expression in human MCF7 cells at IC50 after 48 hrs by cDNA microarray technique relative to control
In short: (§1)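 8 × 10⁶ cells exposed 48 h to compound at its IC50 concentration; total RNA isolated with trizol/chloroform and RNeasy columns including on-column DNase step; RNA quantified by OD 260/280; DMSO-treated cultures as control.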

MCF7 [5] = experiment: Down regulation of FLJ22955 gene expression in human MCF7 cells at IC50 after 48 hrs by cDNA microarray technique relative to control
In short: (§2)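 Cells (8 × 10⁶) were cultured in DMEM with 10% heat-inactivated FBS at 37 °C under 5% CO₂. They were exposed for 48 h to compound at its IC₅₀, with DMSO-treated parallel cultures as controls (final DMSO ≤0.1% v/v). Total RNA was isolated by trizol/chloroform phase separation, RNeasy column cleanup and on-column DNase, then quantified by OD260/OD280. Expression was profiled by cDNA microarray relative to control.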

HT-29 [6] = experiment: Upregulation of NAV1 gene expression in human HT-29 cells at IC50 after 48 hrs by cDNA microarray technique relative to control
HT-29 [7] = experiment: Down regulation of PGLYRP4 gene expression in human HT-29 cells at IC50 after 48 hrs by cDNA microarray technique relative to control
HT-29 [8] = experiment: Down regulation of SCD4 gene expression in human HT-29 cells at IC50 after 48 hrs by cDNA microarray technique relative to control
HT-29 [9] = experiment: Down regulation of LOC144448 gene expression in human HT-29 cells at IC50 after 48 hrs by cDNA microarray technique relative to control
HT-29 [10] = experiment: Down regulation of NFATC1 gene expression in human HT-29 cells at IC50 after 48 hrs by cDNA microarray technique relative to control
HT-29 [11] = experiment: Down regulation of NBEA gene expression in human HT-29 cells at IC50 after 48 hrs by cDNA microarray technique relative to control
MCF7 [12] = experiment: Upregulation of SMARCA1 gene expression in human MCF7 cells at IC50 after 48 hrs by cDNA microarray technique relative to control
MCF7 [13] = experiment: Upregulation of PPIL4 gene expression in human MCF7 cells at IC50 after 48 hrs by cDNA microarray technique relative to control
MCF7 [14] = experiment: Upregulation of HMGCS2 gene expression in human MCF7 cells at IC50 after 48 hrs by cDNA microarray technique relative to control
HT-29 [15] = experiment: Down regulation of POU6F1 gene expression in human HT-29 cells at IC50 after 48 hrs by cDNA microarray technique relative to control
MCF7 [16] = experiment: Down regulation of CORO2B gene expression in human MCF7 cells at IC50 after 48 hrs by cDNA microarray technique relative to control; in short: as §1
MCF7 [17] = experiment: Down regulation of THSD2 gene expression in human MCF7 cells at IC50 after 48 hrs by cDNA microarray technique relative to control
HT-29 [18] = experiment: Down regulation of FLOT1 gene expression in human HT-29 cells at IC50 after 48 hrs by cDNA microarray technique relative to control; in short: as §2
HT-29 [19] = experiment: Down regulation of DNAJC7 gene expression in human HT-29 cells at IC50 after 48 hrs by cDNA microarray technique relative to control; in short: as §2
HT-29 [20] = experiment: Down regulation of C20orf178 gene expression in human HT-29 cells at IC50 after 48 hrs by cDNA microarray technique relative to control; in short: as §1
HT-29 [21] = experiment: Down regulation of IL26 gene expression in human HT-29 cells at IC50 after 48 hrs by cDNA microarray technique relative to control; in short: as §2
HT-29 [22] = experiment: Down regulation of MGC33637 gene expression in human HT-29 cells at IC50 after 48 hrs by cDNA microarray technique relative to control
HT-29 [23] = experiment: Down regulation of HNRPAB gene expression in human HT-29 cells at IC50 after 48 hrs by cDNA microarray technique relative to control; in short: as §2
HT-29 [24] = experiment: Down regulation of ZFYVE9 gene expression in human HT-29 cells at IC50 after 48 hrs by cDNA microarray technique relative to control
HT-29 [25] = experiment: Down regulation of LMNB1 gene expression in human HT-29 cells at IC50 after 48 hrs by cDNA microarray technique relative to control; in short: as §2
MCF7 [26] = experiment: Upregulation of SCGB1D2 gene expression in human MCF7 cells at IC50 after 48 hrs by cDNA microarray technique relative to control
MCF7 [27] = experiment: Upregulation of UNQ739 gene expression in human MCF7 cells at IC50 after 48 hrs by cDNA microarray technique relative to control
MCF7 [28] = experiment: Upregulation of X77737 gene expression in human MCF7 cells at IC50 after 48 hrs by cDNA microarray technique relative to control
MCF7 [29] = experiment: Upregulation of CD1B gene expression in human MCF7 cells at IC50 after 48 hrs by cDNA microarray technique relative to control
MCF7 [30] = experiment: Upregulation of GPR132 gene expression in human MCF7 cells at IC50 after 48 hrs by cDNA microarray technique relative to control
MCF7 [31] = experiment: Down regulation of TMPRSS6 gene expression in human MCF7 cells at IC50 after 48 hrs by cDNA microarray technique relative to control
MCF7 [32] = experiment: Down regulation of ZNF354A gene expression in human MCF7 cells at IC50 after 48 hrs by cDNA microarray technique relative to control
HT-29 [33] = experiment: Upregulation of KIAA0553 gene expression in human HT-29 cells at IC50 after 48 hrs by cDNA microarray technique relative to control
HT-29 [34] = experiment: Down regulation of PRO1855 gene expression in human HT-29 cells at IC50 after 48 hrs by cDNA microarray technique relative to control
HT-29 [35] = experiment: Down regulation of MGC2654 gene expression in human HT-29 cells at IC50 after 48 hrs by cDNA microarray technique relative to control
HT-29 [36] = experiment: Down regulation of ARPC4 gene expression in human HT-29 cells at IC50 after 48 hrs by cDNA microarray technique relative to control; in short: as §1
HT-29 [37] = experiment: Down regulation of RXRB gene expression in human HT-29 cells at IC50 after 48 hrs by cDNA microarray technique relative to control
HT-29 [38] = experiment: Down regulation of POLE gene expression in human HT-29 cells at IC50 after 48 hrs by cDNA microarray technique relative to control

COC(CN(c1ccccc1CO)S(=O)(=O)c1ccccc1[N+](=O)[O-])n1cnc2ncnc(Cl)c21 (racemic)
fold change (FC) (MCF7 [1]): -2.2
fold change (FC) (MCF7 [2]): -2.27
fold change (FC) (HT-29 [3]): 3.08
fold change (FC) (MCF7 [4]): -2.31
fold change (FC) (MCF7 [5]): -2.65
fold change (FC) (HT-29 [6]): 2.06
fold change (FC) (HT-29 [7]): -2.02
fold change (FC) (HT-29 [8]): -2.25
fold change (FC) (HT-29 [9]): -2.45
fold change (FC) (HT-29 [10]): -2.78
fold change (FC) (HT-29 [11]): -2.89
fold change (FC) (MCF7 [12]): 2.91
fold change (FC) (MCF7 [13]): 2.4
fold change (FC) (MCF7 [14]): 2.39
fold change (FC) (HT-29 [15]): -3.13
fold change (FC) (MCF7 [16]): -2.01
fold change (FC) (MCF7 [17]): -2.28

O=C(OCC1c2ccccc2-c2ccccc21)N1CC(n2cnc3c(Cl)ncnc32)OCc2ccccc21 (racemic)
fold change (FC) (HT-29 [18]): -2.19
fold change (FC) (HT-29 [19]): -2.2
fold change (FC) (HT-29 [20]): -2.21
fold change (FC) (HT-29 [21]): -2.22
fold change (FC) (HT-29 [22]): -2.25
fold change (FC) (HT-29 [23]): -2.45
fold change (FC) (HT-29 [24]): -2.52
fold change (FC) (HT-29 [25]): -3
fold change (FC) (MCF7 [26]): 6.02
fold change (FC) (MCF7 [27]): 4.07
fold change (FC) (MCF7 [28]): 3.11
fold change (FC) (MCF7 [29]): 2.31
fold change (FC) (MCF7 [30]): 2.1
fold change (FC) (MCF7 [31]): -2.03
fold change (FC) (MCF7 [32]): -2.05
fold change (FC) (HT-29 [33]): 2.07
fold change (FC) (HT-29 [34]): -2
fold change (FC) (HT-29 [35]): -2.02
fold change (FC) (HT-29 [36]): -2.07
fold change (FC) (HT-29 [37]): -2.1
fold change (FC) (HT-29 [38]): -2.12
